A word on the IC50: it is the concentration that gives 50% inhibition.

The source made the active and inactive calls.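 The calls were made as follows: active = any inhibition of the KCNQ1 potassium channel at some tested dose, with a fitted dose response curve; inactive = no inhibition at any dose or no curve fitted.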

The target in one experiment is Potassium voltage-gated channel subfamily KQT member 1 (Homo sapiens) (UniProt P51787). As to the kind of experiment: human KCNQ1 blockade by KCNQ2 inhibitors – automated patch clamp, KCNQ1-CHO cells, selectivity assay for KCNQ2 inhibitor project, SAR follow-up (AID 588425). Particulars: at 30 µM (top of the series). The gist of the method: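 System: KCNQ1-expressing CHO cells | Medium: NaCl/HEPES external, KCl/K-gluconate internal solutions | Probe or stimulus: Voltage stimulus from -70 mV holding, stepped to +40 mV | Schedule: 2,000 ms depolarization per sweep | Measured by: Automated patch clamp, amphotericin B-perforated recording of potassium current | Read-out: Percent current change relative to pre-compound current | Repeats: Four replicate recordings per concentration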
Potassium voltage-gated channel subfamily KQT member 1 (Homo sapiens), sequence (P51787 whole entry, looked up): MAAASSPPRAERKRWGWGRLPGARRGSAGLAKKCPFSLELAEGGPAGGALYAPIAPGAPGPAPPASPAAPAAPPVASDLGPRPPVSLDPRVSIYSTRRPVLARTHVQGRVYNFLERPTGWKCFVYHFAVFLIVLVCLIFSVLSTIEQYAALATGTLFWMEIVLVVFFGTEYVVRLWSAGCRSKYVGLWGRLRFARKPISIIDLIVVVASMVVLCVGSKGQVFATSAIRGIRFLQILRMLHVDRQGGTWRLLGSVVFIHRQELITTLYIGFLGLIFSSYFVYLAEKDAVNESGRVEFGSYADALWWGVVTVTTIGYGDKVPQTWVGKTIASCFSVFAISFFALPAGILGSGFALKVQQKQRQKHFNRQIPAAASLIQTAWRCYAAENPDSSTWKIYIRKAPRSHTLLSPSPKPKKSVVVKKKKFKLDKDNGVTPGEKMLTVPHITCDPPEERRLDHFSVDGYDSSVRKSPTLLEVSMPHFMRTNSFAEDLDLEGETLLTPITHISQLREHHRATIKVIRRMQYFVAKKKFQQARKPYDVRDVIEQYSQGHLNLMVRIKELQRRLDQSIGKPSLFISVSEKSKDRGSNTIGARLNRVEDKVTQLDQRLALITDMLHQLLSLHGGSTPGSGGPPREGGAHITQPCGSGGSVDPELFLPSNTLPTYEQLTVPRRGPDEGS
In general terms: In patch-clamp work, channel activity is measured electrically.
On to `C[C@H](C(=O)Nc1ccccc1N1CCCC1)c1ccccc1`, for which the “current change, negative = inhibition” value is “inactive”.
For the compound `CCC(C(=O)Nc1ccccc1N1CCCC1)c1ccccc1F` (stereo unspecified), the “current change, negative = inhibition” value is “inactive”.
As to `CCC(C(=O)Nc1ccccc1N1CCCC1)c1ccc(Cl)cc1` (stereo unspecified), the “current change, negative = inhibition” value was “inactive”.
Turning to `CCC(C(=O)Nc1ccccc1N1CCCC1)c1cccc(C(F)(F)F)c1` (stereo unspecified), the “current change, negative = inhibition” value was “inactive”.
Consider `CCC(C(=O)Nc1ccccc1N1CCCC1)c1cccc(C)c1` (stereo unspecified), for which the “current change, negative = inhibition” value is “inactive”.
On to `CC[C@H](C(=O)Nc1ccc(N2CCCC2)cc1)c1ccccc1`, for which the “current change, negative = inhibition” value is “inactive”.
On to `CCC(C(=O)Nc1ccccc1-c1ccccc1)c1ccccc1` (stereo unspecified), for which the “current change, negative = inhibition” value was “inactive”.

Staying with this experiment, now noted: automated patch clamp current.
Turning to `CCC(C(=O)Nc1ccccc1N1CCCC1)c1ccccc1` (stereo unspecified), the IC50 was 19.5 µM.
The same measure, in the same setting: the value for `O=C(Nc1ccccc1N1CCCC1)C1CCc2ccccc21` (stereo unspecified) was 12.1 µM; that for `CCC(C(=O)Nc1ccccc1N1CCCC1)c1ccc(F)cc1` (stereo unspecified) was 6.8 µM; that for `CCC(C(=O)Nc1ccccc1N1CCCC1)c1ccc(F)c(F)c1` (stereo unspecified) was 2.58 µM.
For `CC[C@@H](C(=O)Nc1ccc(N2CCCC2)cc1)c1ccccc1`, the IC50 was 14.9 µM.
The same measure, in the same setting: the value for `CC(C(=O)Nc1ccccc1N1CCCC1)c1ccccc1` (stereo unspecified) was 29 µM; that for `CCC(C(=O)Nc1ccccc1-n1cccc1)c1ccccc1` (stereo unspecified) was 13.7 µM.
Consider `CCC(C(=O)Nc1ccccc1N1CCCC1)c1cccc(F)c1` (stereo unspecified), for which the IC50 is 17.7 µM.
The same measure, in the same setting: the value for `CCC(C(=O)Nc1ccccc1N1CCCC1)c1cccc(Cl)c1` (stereo unspecified) was 11.2 µM; that for `CCC(C(=O)Nc1ccccc1N1CCCC1)c1ccc(Cl)c(Cl)c1` (stereo unspecified) was 9.96 µM.
Regarding `CCC(C(=O)Nc1ccc(N2CCCC2)cc1)c1ccccc1` (stereo unspecified), the IC50 was 29 µM.
`CCC(C(=O)Nc1ccccc1N1CCCC1)c1cccc(OC)c1` (stereo unspecified): the IC50 was 22.1 µM.
In the case of `CC[C@@H](C(=O)Nc1ccccc1N1CCCC1)c1ccccc1`, the IC50 was 8.67 µM.
Take `CC[C@H](C(=O)Nc1ccccc1N1CCCC1)c1ccccc1`: the IC50 was 2.92 µM.

(Values after PubChem BioAssay AID588425 (Johns Hopkins Ion Channel Center, 2011).)
